≈ marks a conversion by molar mass, not a printed value. Calls of active or inactive are those of the source. The rule behind the calls is not given here. Peptide text beside a SMILES is read from it. * marks the point of attachment. Boc = CC(C)(C)OC(=O)*; NHBn = c1ccc(CN*)cc1
Columns and labels:
[1] = test system: Candida albicans; assay: Antifungal activity against Candida albicans by CLSI method; format: functional, organism-based
[2] = test system: Aspergillus fumigatus; assay: Antifungal activity against Aspergillus fumigatus by CLSI method; format: functional, organism-based
[3] = test system: Escherichia coli; assay: Antibacterial activity against Escherichia coli ATCC 35218 after 16 to 20 hrs by CLSI method; format: functional, organism-based
[4] = test system: Nakaseomyces glabratus; assay: Antifungal activity against Candida glabrata by CLSI method; format: functional, organism-based
[5] = test system: Pichia kudriavzevii; assay: Antifungal activity against Candida krusei by CLSI method; format: functional, organism-based
[6] = test system: Cryptococcus neoformans; assay: Antifungal activity against Cryptococcus neoformans ATCC 90113 after 70 to 74 hrs by CLSI method; format: functional, organism-based; conditions: for IC50 / MIC: Cryptococcus neoformans, ATCC 90113
Outline: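 Growth inhibition of C. neoformans per the CLSI protocol. […] MIC is the lowest test concentration with no detectable growth. MFC is the lowest concentration killing 100% of the organism.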

[7] = test system: SK-MEL; assay: Cytotoxicity against human SK-MEL cells assessed as cell viability after 48 hrs by neutral red uptake assay; format: cell-based
Outline: (§1)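 Neutral red uptake assay in human cancer lines SK-MEL, KB, BT-549 and SK-OV-3 and in noncancerous mammalian kidney cells VERO and LLC-PK1. The highest tested concentration was 10 μg/mL.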

[8] = test system: KB; assay: Cytotoxicity against human KB cells assessed as cell viability after 48 hrs by neutral red uptake assay; format: cell-based; outline: as §1
[9] = test system: BT-549; assay: Cytotoxicity against human BT549 cells assessed as cell viability after 48 hrs by neutral red uptake assay; format: cell-based; conditions: bt-549, 48 h; outline: as §1
[10] = test system: SK-OV-3; assay: Cytotoxicity against human SKOV3 cells assessed as cell viability after 48 hrs by neutral red uptake assay; format: cell-based; conditions: sk-ov-3, 48 h; outline: as §1
[11] = test system: Vero; assay: Cytotoxicity against African green monkey Vero cells assessed as cell viability after 48 hrs by neutral red uptake assay; format: cell-based; conditions: chlorocebus sabaeus; outline: as §1
[12] = test system: LLC-PK1; assay: Cytotoxicity against pig LLC-PK1 cells assessed as cell viability after 48 hrs by neutral red uptake assay; format: cell-based, Sus scrofa; conditions: llc-pk1, 48 h; outline: as §1
[13] = Selectivity index, ratio of cytotoxicity for human SK-MEL cells to IC50 for Cryptococcus neoformans ATCC 90113; format: toxicity, cell-based; conditions: read-out: Selectivity Index
[14] = Selectivity index, ratio of cytotoxicity for human KB cells to IC50 for Cryptococcus neoformans ATCC 90113; format: toxicity, cell-based; conditions: read-out: Selectivity Index
[15] = Selectivity index, ratio of cytotoxicity for human BT549 cells to IC50 for Cryptococcus neoformans ATCC 90113; format: toxicity, cell-based, BT-549; conditions: read-out: Selectivity Index
[16] = Selectivity index, ratio of cytotoxicity for human SKOV3 cells to IC50 for Cryptococcus neoformans ATCC 90113; format: toxicity, cell-based, SK-OV-3; conditions: read-out: Selectivity Index
[17] = Selectivity index, ratio of cytotoxicity for African green monkey Vero cells to IC50 for Cryptococcus neoformans ATCC 90113; format: toxicity, cell-based; conditions: read-out: Selectivity Index
[18] = Selectivity index, ratio of cytotoxicity for pig LLC-PK1 cells to IC50 for Cryptococcus neoformans ATCC 90113; format: toxicity, cell-based; conditions: read-out: Selectivity Index
[19] = Retention time of the compound by reverse phase HPLC analysis; format: physicochemical
Outline: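 Reverse-phase HPLC on a C-18 column (25 cm × 4.6 mm, 5 μM) at 1 mL/min over 40 min. The gradient ran 85−5% with A = 0.1% TFA in H2O and B = 0.1% TFA in CH3CN. Detection was at 220 nm.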

| IC50 [6] [µg/mL] | MIC [6] [µg/mL] | SMILES | Activity [1] | Activity [2] | Activity [3] | Activity [4] | Activity [5] | MFC100 [6] [µg/mL] | Activity [7] [µg/mL] | Activity [8] [µg/mL] | Activity [9] [µg/mL] | Activity [10] [µg/mL] | Activity [11] [µg/mL] | Activity [12] [µg/mL] | selectivity ratio [13] | selectivity ratio [14] | selectivity ratio [15] | selectivity ratio [16] | selectivity ratio [17] | selectivity ratio [18] | further results |
| --- | --- | --- | --- | --- | --- | --- | --- | --- | --- | --- | --- | --- | --- | --- | --- | --- | --- | --- | --- | --- | --- |
| 0.71 (≈ 0.995 µM) | 1.25 (≈ 1.75 µM) | COC(=O)[C@H](CCCNC(=N)N)NC(=O)[C@H](Cc1c[nH]c(-c2ccc(C(C)(C)C)cc2)n1)NC(=O)[C@H](CCCNC(=N)N)NC(=O)OC(C)(C)C | inactive | inactive | inactive | inactive | inactive | 1.25 (≈ 1.75 µM) | > 10 | > 10 | > 10 | > 10 | > 10 | > 10 | > 14.1 | > 14.1 | > 14.1 | > 14.1 | > 14.1 | > 14.1 | Retention_time [19]: 20.91 min |
| 5.35 (≈ 8.15 µM) | 10 (≈ 15.2 µM) | CC(C)(C)OC(=O)N[C@@H](CCCNC(=N)N)C(=O)N[C@@H](Cc1c[nH]cn1)C(=O)N[C@@H](CCCNC(=N)N)C(=O)NCc1ccccc1 (Boc-Arg-His-Arg-NHBn) | inactive | inactive | inactive | inactive | inactive | 10 (≈ 15.2 µM) | > 10 | > 10 | > 10 | > 10 | > 10 | > 10 | > 1.8 | > 1.8 | > 1.8 | > 1.8 | > 1.8 | > 1.8 | Retention_time [19]: 16.41 min |
| 0.68 (≈ 0.891 µM) | 2.5 (≈ 3.28 µM) | COc1ccc(-c2nc(C[C@H](NC(=O)[C@H](CCCNC(=N)N)NC(=O)OC(C)(C)C)C(=O)N[C@@H](CCCNC(=N)N)C(=O)NCc3ccccc3)c[nH]2)cc1 | inactive | inactive | inactive | inactive | inactive | 5 (≈ 6.55 µM) | > 10 | > 10 | > 10 | > 10 | > 10 | > 10 | > 14.7 | > 14.7 | > 14.7 | > 14.7 | > 14.7 | > 14.7 | Retention_time [19]: 18.93 min |
| 3.93 (≈ 6.69 µM) | 5 (≈ 8.51 µM) | COC(=O)[C@H](CCCNC(=N)N)NC(=O)[C@H](Cc1c[nH]c(-c2ccc(OC)cc2)n1)NC(=O)[C@@H](N)CCCNC(=N)N | inactive | inactive | inactive | inactive | inactive | 5 (≈ 8.51 µM) | > 10 | > 10 | > 10 | > 10 | > 10 | > 10 | > 2.5 | > 2.5 | > 2.5 | > 2.5 | > 2.5 | > 2.5 |  |
| 0.61 (≈ 0.994 µM) | 1.25 (≈ 2.04 µM) | COC(=O)[C@H](CCCNC(=N)N)NC(=O)[C@H](Cc1c[nH]c(-c2ccc(C(C)(C)C)cc2)n1)NC(=O)[C@@H](N)CCCNC(=N)N | inactive | inactive | inactive | inactive | inactive | 1.25 (≈ 2.04 µM) | > 10 | > 10 | > 10 | > 10 | > 10 | > 10 | > 16.3 | > 16.3 | > 16.3 | > 16.3 | > 16.3 | > 16.3 |  |
|  | 1.25 (≈ 1.35 µM) | C[C@@H]1[C@H](O)[C@@H](C)/C=C/C=C/C=C/C=C/C=C/C=C/C=C/[C@H](O[C@@H]2O[C@H](C)[C@@H](O)[C@H](N)[C@@H]2O)C[C@@H]2O[C@](O)(C[C@@H](O)C[C@@H](O)[C@H](O)CC[C@@H](O)C[C@@H](O)CC(=O)O[C@H]1C)C[C@H](O)[C@H]2C(=O)O [AMPHOTERICIN B] |  |  |  |  |  | 1.25 (≈ 1.35 µM) |  |  |  |  |  |  |  |  |  |  |  |  |  |
| 0.73 (≈ 1.15 µM) | 1.25 (≈ 1.98 µM) | N=C(N)NCCC[C@H](NC(=O)[C@H](Cc1c[nH]c(-c2ccccc2)n1)NC(=O)[C@@H](N)CCCNC(=N)N)C(=O)NCc1ccccc1 | inactive | inactive | inactive | inactive | inactive | 1.25 (≈ 1.98 µM) | > 10 | > 10 | > 10 | > 10 | > 10 | > 10 | > 13.7 | > 13.7 | > 13.7 | > 13.7 | > 13.7 | > 13.7 |  |
| 0.35 (≈ 0.541 µM) | 0.63 (≈ 0.974 µM) | Cc1ccc(-c2nc(C[C@H](NC(=O)[C@@H](N)CCCNC(=N)N)C(=O)N[C@@H](CCCNC(=N)N)C(=O)NCc3ccccc3)c[nH]2)cc1 | inactive | inactive | inactive | inactive | inactive | 10 (≈ 15.5 µM) | > 10 | > 10 | > 10 | > 10 | > 10 | > 10 | > 28.6 | > 28.6 | > 28.6 | > 28.6 | > 28.6 | > 28.6 |  |
| 0.59 (≈ 0.931 µM) | 1.25 (≈ 1.97 µM) | COC(=O)[C@H](CCCNC(=N)N)NC(=O)[C@H](Cc1c[nH]c(-c2ccc(-c3ccccc3)cc2)n1)NC(=O)[C@@H](N)CCCNC(=N)N | inactive | inactive | inactive | inactive | inactive | 1.25 (≈ 1.97 µM) | > 10 | > 10 | > 10 | > 10 | > 10 | > 10 | > 16.9 | > 16.9 | > 16.9 | > 16.9 | > 16.9 | > 16.9 |  |

Source: ChEMBL document CHEMBL3259662 (ACS Med Chem Lett, 2014)
